# Experimental data as given in ChEMBL document CHEMBL3286367, “Synthesis of new class of spirocarbocycle derivatives by multicomponent domino reaction and their evaluation for antimicrobial, anticancer activity and molecular docking studies” (2014).
# Activity calls are given as the source filed them. No cut-off for these calls is given here.
# Tests used:
# [1] = test system: Staphylococcus epidermidis; assay: Antimicrobial activity against Staphylococcus epidermidis MTCC 3615 assessed as zone of inhibition at 1 mg/disc after 24 hrs incubation by disc diffusion assay; assay type: functional
# Procedure, shortened: (§1)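 Inocula grown in Mueller Hinton broth for 24 h at 37 °C and swabbed onto Mueller Hinton agar. Discs carried 1 mg compound each and stood 30 min at room temperature before 24 h incubation at 37 °C. Solvent as negative control. Inhibition zones recorded in mm; experiment done twice.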
# [2] = test system: Staphylococcus aureus; assay: Antimicrobial activity against Staphylococcus aureus MTCC 96 assessed as zone of inhibition at 1 mg/disc after 24 hrs incubation by disc diffusion assay; assay type: functional; procedure, shortened: as §1
# [3] = test system: Staphylococcus aureus; assay: Antimicrobial activity against methicillin-resistant Staphylococcus aureus assessed as zone of inhibition at 1 mg/disc after 24 hrs incubation by disc diffusion assay; assay type: functional
# Procedure, shortened: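 Inoculum grown in Mueller Hinton broth 24 h at 37°C, swabbed onto Mueller Hinton agar and dried 10 min. Discs loaded at 1 mg/disc, then 30 min at room temperature for diffusion. Plates incubated 24 h at 37°C. Solvent negative control; streptomycin positive control. Zone of inhibition read in mm; experiment done twice.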
# [4] = test system: Micrococcus luteus; assay: Antimicrobial activity against Micrococcus luteus MTCC 106 assessed as zone of inhibition at 1 mg/disc after 24 hrs incubation by disc diffusion assay; assay type: functional; procedure, shortened: as §1
# [5] = test system: Klebsiella aerogenes; assay: Antimicrobial activity against Enterobacter aerogenes MTCC 111 assessed as zone of inhibition at 1 mg/disc after 24 hrs incubation by disc diffusion assay; assay type: functional; procedure, shortened: as §1
# [6] = test system: Salmonella typhimurium; assay: Antimicrobial activity against Salmonella typhimurium MTCC 1251 assessed as zone of inhibition at 1 mg/disc after 24 hrs incubation by disc diffusion assay; assay type: functional, Salmonella enterica subsp. enterica serovar Typhimurium; procedure, shortened: as §1
# [7] = test system: Klebsiella pneumoniae; assay: Antimicrobial activity against Klebsiella pneumonia MTCC 109 assessed as zone of inhibition at 1 mg/disc after 24 hrs incubation by disc diffusion assay; assay type: functional; procedure, shortened: as §1
# [8] = test system: Proteus vulgaris; assay: Antimicrobial activity against Proteus vulgaris MTCC 1771 assessed as zone of inhibition at 1 mg/disc after 24 hrs incubation by disc diffusion assay; assay type: functional; procedure, shortened: as §1
# [9] = test system: Shigella flexneri; assay: Antimicrobial activity against Shigella flexneri MTCC 1457 assessed as zone of inhibition at 1 mg/disc after 24 hrs incubation by disc diffusion assay; assay type: functional; procedure, shortened: as §1
# [10] = test system: Candida albicans; assay: Antifungal activity against Candida albicans MTCC 227 assessed as zone of inhibition at 1 mg/disc after 48 hrs incubation by disc diffusion assay; assay type: functional
# Procedure, shortened: (§2)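 Disc diffusion on Mueller Hinton agar with swabbed cultures, 1 mg compound per disc. Discs stood 30 min at room temperature for diffusion, then plates incubated 48 h at 28 °C. Solvent as negative control. Yeast pre-grown in Sabouraud dextrose broth at 28 °C for 48-72 h; filamentous fungal spores came from SDA slants grown 10 days at 28 °C. Zone diameters in mm; run twice.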
# [11] = test system: Malassezia pachydermatis; assay: Antifungal activity against Malassezia pachydermatis assessed as zone of inhibition at 1 mg/disc after 48 hrs incubation by disc diffusion assay; assay type: functional; procedure, shortened: as §2
# [12] = test system: Staphylococcus epidermidis; assay: Antimicrobial activity against Staphylococcus epidermidis MTCC 3615 assessed as absence of visible growth after 48 to 72 hrs; assay type: functional
# [13] = test system: Staphylococcus aureus; assay: Antimicrobial activity against methicillin-resistant Staphylococcus aureus assessed as absence of visible growth after 48 to 72 hrs; assay type: functional
# Procedure, shortened: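 Broth two-fold serial dilution in 96-well plates, 1000 to 7.81 µg/mL, compound dissolved in DMSO (2%). Inoculum grown in Mueller Hinton broth 24 h at 37°C. Streptomycin positive control. 5 µl of tested broth plated on MHA; MIC is the lowest concentration inhibiting visible growth on agar.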
# [14] = test system: Micrococcus luteus; assay: Antimicrobial activity against Micrococcus luteus MTCC 106 assessed as absence of visible growth after 48 to 72 hrs; assay type: functional
# [15] = test system: Klebsiella aerogenes; assay: Antimicrobial activity against Enterobacter aerogenes MTCC 111 assessed as absence of visible growth after 48 to 72 hrs; assay type: functional
# [16] = test system: Salmonella typhimurium; assay: Antimicrobial activity against Salmonella typhimurium MTCC 1251 assessed as absence of visible growth after 48 to 72 hrs; assay type: functional, Salmonella enterica subsp. enterica serovar Typhimurium; details: Salmonella enterica
# [17] = test system: Klebsiella pneumoniae; assay: Antimicrobial activity against Klebsiella pneumonia MTCC 109 assessed as absence of visible growth after 48 to 72 hrs; assay type: functional
# [18] = test system: Proteus vulgaris; assay: Antimicrobial activity against Proteus vulgaris MTCC 1771 assessed as absence of visible growth after 24 hrs
# [19] = test system: Shigella flexneri; assay: Antimicrobial activity against Shigella flexneri MTCC 1457 assessed as absence of visible growth after 24 hrs
# [20] = test system: Staphylococcus aureus; assay: Antimicrobial activity against Staphylococcus aureus MTCC 96 assessed as absence of visible growth after 24 hrs
structure (smiles),measurement,setting,value
N#CC1=C(N)[C@]2(C(=O)Nc3ccccc32)[C@@H](c2cccc3ccccc23)[C@@H]2CCCC=C12,inhibition zone (IZ),[1],15 mm
same,inhibition,[2],inactive
same,inhibition,[3],inactive
same,inhibition zone (IZ),[4],10 mm
same,inhibition zone (IZ),[5],18 mm
same,inhibition zone (IZ),[6],14 mm
same,inhibition zone (IZ),[7],16 mm
same,inhibition,[8],inactive
same,inhibition zone (IZ),[9],12 mm
same,inhibition,[10],inactive
same,inhibition zone (IZ),[11],9 mm
same,MIC,[12],125 µg/mL
same,inhibition,[13],inactive
same,MIC,[14],250 µg/mL
same,MIC,[15],125 µg/mL
same,MIC,[16],250 µg/mL
same,MIC,[17],125 µg/mL
same,inhibition,[18],inactive
same,MIC,[19],500 µg/mL
same,inhibition,[20],inactive
